Experimental data from ChEMBL document CHEMBL1146375, “Synthetic studies on novel benzimidazolopeptides with antimicrobial, cytotoxic and anthelmintic potential” (2007).
≈ marks a conversion by molar mass, not a printed value. Residues, ends and D or L forms follow the SMILES beside them. *: point of attachment. X3 = Cc1cc2nc(-c3c(I)cc(C(=O)*)cc3I)[nH]c2cc1C

Tests used:
Trichophyton benhamiae [1] = assay: Antifungal activity against Trichophyton mentagrophytes MUCC 665 after 48 hrs by disc diffusion method; type: functional, Arthroderma benhamiae
How it was run: (§1)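 Agar well diffusion on plates inoculated with spore suspension in normal saline from cultures on Sabouraud's broth. Wells punched and loaded with test samples or griseofulvin at 10 mg mL^-1, with DMSO as negative control. Incubated 48 h at 37 °C.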

[2] = Anthelmintic activity against Megascoplex konkanensis ICARBC 211 assessed as mean paralyzing time; type: functional
How it was run: (§2)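 Earthworms exposed to test suspensions at 2 mg mL^-1 (0.2% w/v), made by triturating compound with Tween 80 (0.5%) and distilled water, then mechanically stirred 30 min. Mebendazole suspension prepared alike as reference. Paralysis and death times recorded; death confirmed by no movement in 50 °C water. Means from triplicate sets.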

Escherichia coli [3] = assay: Antibacterial activity against Escherichia coli NCIM 2065 after 18 hrs by tube dilution method; type: functional; details: NCIM 2065, 18 h
Microsporum audouinii [4] = assay: Antifungal activity against Microsporum audouinii MUCC 545 after 48 hrs by tube dilution method; type: functional
How it was run: (§3)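 Tube dilution MIC as for bacteria (seven concentrations, 200–3.1 […]), with DMSO in place of DMF. Tubes inoculated with fungal culture and incubated 48 h at 37 °C. MIC read from presence or absence of growth.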

Eudrilus [5] = assay: Anthelmintic activity against Eudrilus sp. assessed as mean paralyzing time; type: functional; how it was run: as §2
Pseudomonas aeruginosa [6] = assay: Antibacterial activity against Pseudomonas aeruginosa NCIM 2034 after 18 hrs by tube dilution method; type: functional; details: NCIM 2034, 18 h
How it was run: (§4)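 Tube dilution MIC. Stock diluted in sterile broth to seven concentrations from 200 to 3.1 […]. Each tube inoculated with one loopful of test bacterium and incubated 18 h at 37 °C. MIC read from presence or absence of growth.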

Candida albicans [7] = assay: Antifungal activity against Candida albicans MUCC 29 after 48 hrs by tube dilution method; type: functional; how it was run: as §3
Pseudomonas aeruginosa [8] = assay: Antibacterial activity against Pseudomonas aeruginosa NCIM 2034 after 18 hrs by disc diffusion method; type: functional
How it was run: (§5)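 Modified Kirby-Bauer disc diffusion. Plates inoculated with spore suspension (about 6 × 10⁴ spores mL^-1). Sterile 6 mm paper discs carried test samples at 10 mg mL^-1; ciprofloxacin disc as reference, DMF disc as negative control. Plates held 18 h at 37 °C. Inhibition zone diameters (mm) averaged over triplicate sets.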

Trichophyton benhamiae [9] = assay: Antifungal activity against Trichophyton mentagrophytes MUCC 665 after 48 hrs by tube dilution method; type: functional, Arthroderma benhamiae; how it was run: as §3
Bacillus subtilis [10] = assay: Antibacterial activity against Bacillus subtilis NCIM 2063 after 18 hrs by disc diffusion method; type: functional; how it was run: as §5
[11] = Anthelmintic activity against Megascoplex konkanensis ICARBC 211 assessed as mean death time; type: functional; how it was run: as §2
Pontoscolex corethrurus [12] = assay: Anthelmintic activity against Pontoscolex corethrurus ICARBC 408 assessed as mean death time; type: functional
How it was run: (§6)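 Earthworms exposed to test suspensions at 2 mg mL−1, prepared by triturating compound with Tween 80 (0.5%) and distilled water, stirring 30 min, then diluting to 0.2% w/v. Mebendazole suspension was made the same way. Death was confirmed by moving worms into 50 °C warm water and looking for movement. Mean death time (min) taken from triplicate sets.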

Bacillus subtilis [13] = assay: Antibacterial activity against Bacillus subtilis NCIM 2063 after 18 hrs by tube dilution method; type: functional; details: NCIM 2063, 18 h; how it was run: as §4
Staphylococcus aureus [14] = assay: Antibacterial activity against Staphylococcus aureus NCIM 2079 after 18 hrs by disc diffusion method; type: functional; how it was run: as §5
Eudrilus [15] = assay: Anthelmintic activity against Eudrilus sp. assessed as mean death time; type: functional; how it was run: as §6
Microsporum audouinii [16] = assay: Antifungal activity against Microsporum audouinii MUCC 545 after 48 hrs by disc diffusion method; type: functional; how it was run: as §1
Pontoscolex corethrurus [17] = assay: Anthelmintic activity against Pontoscolex corethrurus ICARBC 408 assessed as mean paralyzing time; type: functional; how it was run: as §2
Candida albicans [18] = assay: Antifungal activity against Candida albicans MUCC 29 after 48 hrs by disc diffusion method; type: functional; how it was run: as §1
Aspergillus niger = assay: Antifungal activity against Aspergillus niger MUCC 177 after 48 hrs by disc diffusion method; type: functional; how it was run: as §1
Staphylococcus aureus [19] = assay: Antibacterial activity against Staphylococcus aureus NCIM 2079 after 18 hrs by tube dilution method; type: functional; details: NCIM 2079, 18 h; how it was run: as §4
Escherichia coli [20] = assay: Antibacterial activity against Escherichia coli NCIM 2065 after 18 hrs by disc diffusion method; type: functional; how it was run: as §5

SMILES | inhibition zone (IZ) (Trichophyton benhamiae [1]) [mm] | TIME [2] [h] | MIC (Escherichia coli [3]) [µg/mL] | MIC (Microsporum audouinii [4]) [µg/mL] | Time (Eudrilus [5]) [min] | MIC (Pseudomonas aeruginosa [6]) [µg/mL] | MIC (Candida albicans [7]) [µg/mL] | inhibition zone (IZ) (Pseudomonas aeruginosa [8]) [mm] | MIC (Trichophyton benhamiae [9]) [µg/mL] | inhibition zone (IZ) (Bacillus subtilis [10]) [mm] | TIME [11] [h] | Time (Pontoscolex corethrurus [12]) [min] | MIC (Bacillus subtilis [13]) [µg/mL] | inhibition zone (IZ) (Staphylococcus aureus [14]) [mm] | Time (Eudrilus [15]) [min] | inhibition zone (IZ) (Microsporum audouinii [16]) [mm] | Time (Pontoscolex corethrurus [17]) [min] | inhibition zone (IZ) (Candida albicans [18]) [mm] | inhibition zone (IZ) (Aspergillus niger) [mm] | MIC (Staphylococcus aureus [19]) [µg/mL] | also measured
COC(=O)[C@H](C)NC(=O)[C@@H](NC(=O)[C@H](C)NC(=O)c1cc(-c2nc3cc(C)c(C)cc3[nH]2)ccc1O)C(C)C | 14 | 0.426 | 25 (≈ 46.5 µM) | 6 (≈ 11.2 µM) | 25.55 | 6 (≈ 11.2 µM) | 6 (≈ 11.2 µM) | 19 | 6 (≈ 11.2 µM) | 13 | 0.578 | 41.79 | 6 (≈ 11.2 µM) | 9 | 36.23 | 10 | 29.89 | 18 | 16 | 25 (≈ 46.5 µM) | inhibition zone (IZ) (Escherichia coli [20]): 16 mm
COC(=O)[C@@H]1CCCN1C(=O)[C@H](Cc1cnc[nH]1)NC(=O)c1cc(I)c(-c2nc3cc(C)c(C)cc3[nH]2)c(I)c1 | 12 | 0.229 | 12.5 (≈ 16.3 µM) | 25 (≈ 32.6 µM) | 13.48 | 6 (≈ 7.83 µM) | 6 (≈ 7.83 µM) | 24 | 6 (≈ 7.83 µM) | 14 | 0.379 | 29.58 | 6 (≈ 7.83 µM) | 11 | 23.98 | 9 | 17.52 | 16 | 13 | 12.5 (≈ 16.3 µM) | inhibition zone (IZ) (Escherichia coli [20]): 17 mm
CC[C@H](C)[C@H](NC(=O)CNC(=O)c1cc(I)c(-c2nc3cc(C)c(C)cc3[nH]2)c(I)c1)C(=O)NCC(=O)N[C@H](C(=O)OC)[C@@H](C)O (X3-GIGT-OMe) | 9 | 0.602 | 12.5 (≈ 14.5 µM) | 25 (≈ 29.1 µM) | 38.45 | 6 (≈ 6.97 µM) | 12.5 (≈ 14.5 µM) | 22 | 25 (≈ 29.1 µM) | 15 | 1.08 | 82.3 | 6 (≈ 6.97 µM) | 12 | 70.54 | 9 | 57.67 | 13 | 18 | 12.5 (≈ 14.5 µM) | inhibition zone (IZ) (Escherichia coli [20]): 17 mm
COC(=O)[C@H](Cc1ccccc1)NC(=O)[C@@H]1CCCN1C(=O)[C@@H]1CCCN1C(=O)c1ccc(-c2nc3cc(C)c(C)cc3[nH]2)cc1 | 13 | 0.613 | 25 (≈ 40.2 µM) | 25 (≈ 40.2 µM) | 32.82 | 6 (≈ 9.65 µM) | 6 (≈ 9.65 µM) | 20 | 6 (≈ 9.65 µM) | 13 | 1.04 | 72.24 | 12.5 (≈ 20.1 µM) | 8 | 53.34 | 9 | 49.35 | 16 | 14 | 25 (≈ 40.2 µM) | inhibition zone (IZ) (Escherichia coli [20]): 16 mm
COC(=O)[C@@H]1CCCN1C(=O)[C@@H]1CCCN1C(=O)[C@@H]1CCCN1C(=O)c1cc(-c2nc3ccc([N+](=O)[O-])cc3[nH]2)ccc1O | 17 | 0.425 | 25 (≈ 41.3 µM) | 6 (≈ 9.92 µM) | 26.67 | 6 (≈ 9.92 µM) | 6 (≈ 9.92 µM) | 27 | 12.5 (≈ 20.7 µM) | 14 | 0.569 | 40.38 | 6 (≈ 9.92 µM) | 11 | 37.44 | 13 | 30.59 | 24 | 17 | 12.5 (≈ 20.7 µM) | inhibition zone (IZ) (Escherichia coli [20]): 17 mm
COC(=O)[C@H](Cc1cnc[nH]1)NC(=O)c1cc(I)c(-c2nc3cc(C)c(C)cc3[nH]2)c(I)c1 | 12 | 0.488 | 12.5 (≈ 18.7 µM) | 25 (≈ 37.4 µM) | 34.34 | 6 (≈ 8.97 µM) | 6 (≈ 8.97 µM) | 24 | 12.5 (≈ 18.7 µM) | 16 | 0.758 | 47.82 | 6 (≈ 8.97 µM) | 12 | 46.3 | 11 | 34.14 | 18 | 14 | 12.5 (≈ 18.7 µM) | inhibition zone (IZ) (Escherichia coli [20]): 18 mm
CC[C@H](C)[C@H](NC(=O)[C@H](CC(C)C)NC(=O)c1cc(-c2nc3cc(C)c(C)cc3[nH]2)ccc1O)C(=O)OC | 13 | 0.425 | 12.5 (≈ 23.9 µM) | 6 (≈ 11.5 µM) | 25.69 | 6 (≈ 11.5 µM) | 6 (≈ 11.5 µM) | 20 | 6 (≈ 11.5 µM) | 15 | 0.569 | 41.53 | 6 (≈ 11.5 µM) | 10 | 36.12 | 12 | 29.83 | 19 | 19 | 12.5 (≈ 23.9 µM) | inhibition zone (IZ) (Escherichia coli [20]): 16 mm
COC(=O)[C@H](Cc1ccc(O)cc1)NC(=O)[C@H](C)NC(=O)[C@H](Cc1c[nH]c2ccccc12)NC(=O)c1cc(-c2nc3cc(C)c(C)cc3[nH]2)ccc1O | 14 | 0.228 | 12.5 (≈ 17.4 µM) | 12.5 (≈ 17.4 µM) | 13.41 | 6 (≈ 8.37 µM) | 6 (≈ 8.37 µM) | 21 | 6 (≈ 8.37 µM) | 13 | 0.379 | 29.34 | 12.5 (≈ 17.4 µM) | 10 | 24.07 | 11 | 17.6 | 17 | 16 | 12.5 (≈ 17.4 µM) | inhibition zone (IZ) (Escherichia coli [20]): 16 mm
COC(=O)[C@H](Cc1c[nH]c2ccccc12)NC(=O)c1cc(I)c(-c2nc3cc(C)c(C)cc3[nH]2)c(I)c1 | 12 | 0.217 | 12.5 (≈ 17.4 µM) | 12.5 (≈ 17.4 µM) | 13.5 | 6 (≈ 8.35 µM) | 6 (≈ 8.35 µM) | 25 | 6 (≈ 8.35 µM) | 16 | 0.371 | 29.29 | 6 (≈ 8.35 µM) | 12 | 24.02 | 9 | 17.1 | 18 | 19 | 12.5 (≈ 17.4 µM) | inhibition zone (IZ) (Escherichia coli [20]): 19 mm
COC(=O)[C@H](Cc1ccccc1)NC(=O)c1cc(-c2nc3cc(C)c(C)cc3[nH]2)ccc1O | 15 | 0.437 | 12.5 (≈ 28.2 µM) | 25 (≈ 56.4 µM) | 26.78 | 6 (≈ 13.5 µM) | 6 (≈ 13.5 µM) | 24 | 6 (≈ 13.5 µM) | 14 | 0.592 | 42.56 | 6 (≈ 13.5 µM) | 10 | 37.74 | 9 | 30.34 | 17 | 17 | 12.5 (≈ 28.2 µM) | inhibition zone (IZ) (Escherichia coli [20]): 17 mm
